Assay outcomes as filed in PubChem.
An excerpt weighted towards active compounds, which were near 2.4% of everything screened.
E-selectin induc = E-selectin induction in HUVECs, primary screen, imaging, HUVEC, immunofluorescence imaging, single point | normalized: neutral wells 0, TNF-alpha wells 100 | activation, % at 7.58 µM | hit rate 0.37% among 260,000;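 active = mean E-selectin-positive cell signal at least 10% of the positive control, reached in at least 60% of replicates, without over 20% cell loss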
Target sequence (P16581 whole entry, looked up): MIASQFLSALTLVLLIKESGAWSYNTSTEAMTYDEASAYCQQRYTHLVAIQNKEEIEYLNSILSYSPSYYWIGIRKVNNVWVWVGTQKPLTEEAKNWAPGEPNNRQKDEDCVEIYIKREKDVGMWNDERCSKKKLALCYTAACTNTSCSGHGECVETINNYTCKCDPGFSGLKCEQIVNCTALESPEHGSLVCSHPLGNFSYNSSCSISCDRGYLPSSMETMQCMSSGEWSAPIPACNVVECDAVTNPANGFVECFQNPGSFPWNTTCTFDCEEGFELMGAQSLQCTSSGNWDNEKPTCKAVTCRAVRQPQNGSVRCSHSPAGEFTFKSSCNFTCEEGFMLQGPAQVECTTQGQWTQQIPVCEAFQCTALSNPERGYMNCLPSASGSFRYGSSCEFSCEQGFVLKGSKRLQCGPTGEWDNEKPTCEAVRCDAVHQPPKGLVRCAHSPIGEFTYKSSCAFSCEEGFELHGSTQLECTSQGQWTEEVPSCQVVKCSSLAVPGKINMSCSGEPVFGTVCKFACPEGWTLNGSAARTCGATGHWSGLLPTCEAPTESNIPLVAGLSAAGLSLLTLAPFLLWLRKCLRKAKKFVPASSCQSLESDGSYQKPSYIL
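System: HUVEC / Compound: single concentration / Signal: immunofluorescence imaging / Read-out: percent E-selectin-positive cells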
Ecoli rRNA inh = reduced GFP signal of wild-type E. coli, primary screen, bacterial rRNA inhibitor project, GFP/RFP fluorescence, OD600, single point. GFP signal change (wild-type ribosome), % (concentration not given with the values). E. coli WT GFP vs humanized-ribosome RFP mutants, 24 h; stronger effect = lower value; DMSO median 0, no signal -100. hit rate 1.6% among 350,000;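 active = significant combined selectivity score with lowered wild-type GFP, culture density cut under 30%, mutant RFP and density less affected; inactive = any of these conditions unmet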
EWS-Fli inh = EWS/Fli-driven NR0B1 reporter inhibitors, primary screen, A673 cells, NR0B1 luciferase, luminescence, MLPCN library. viability-normalised. inhibition, % at 12.6 µM. hit rate 0.67% among 350,000;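 active = mean inhibition of at least 50% after viability correction, with every replicate also passing that limit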;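 also: firefly luciferase signal divided by Alamar Blue viability fluorescence both relative to DMSO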
LGR2 antag = inhibitors of bursicon-induced LGR2 CRE-luciferase signal, primary screen, cell-based, HEK293, CRE-luciferase reporter, bursicon stimulation; Drosophila bursicon receptor LGR2 (rickets); bursicon-stimulated, 4 h; inhibition, % at 9.99 µM; hit rate 0.35% among 380,000; AID 720647, 2013;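 active = drop in luminescence signal, shown as inhibition above about 50% in the replicate tests, limit read from the data, passing the limit was not always enough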;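 also: agonist challenge used bursicon conditioned medium at about half maximal strength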
Numbers without * were called inactive.

`OCCCNc1cc(-c2ccnc(Nc3cccc(Cl)c3)n2)ccn1` gave E-selectin induc 0, Ecoli rRNA inh -20*, EWS-Fli inh -14 and LGR2 antag 102*.
For O=C(C[C@@H]1CC[C@@H]2[C@H](COC[C@@H](O)CN2CC2CCCC2)O1)NCc1ccc(Cl)cc1 the results were E-selectin induc 0, Ecoli rRNA inh -2, EWS-Fli inh -1 and LGR2 antag -23.
Screening C=C1CC(Cn2cc(Br)c(=O)[nH]c2=O)(c2ccc(-c3ccccc3)cc2)OC1=O (stereo not given) returned Ecoli rRNA inh -58, EWS-Fli inh 53* and LGR2 antag 76*.
`CS(=O)(=O)c1ccc(C(=O)OCC(=O)NC(=O)C2CCCCC2)cc1[N+](=O)[O-]` gave Ecoli rRNA inh 20, EWS-Fli inh 19 and LGR2 antag 60*.
`CCCC#Cc1ccc2c(c1)O[C@@H](CN(C)C(=O)c1ccncc1)[C@H](C)CN([C@@H](C)CO)S2(=O)=O` gave E-selectin induc 118*, Ecoli rRNA inh -3, EWS-Fli inh -2 and LGR2 antag 15.
Screening CCOc1ccc(C(=O)NNC(=O)c2cc(C)oc2C)cc1 returned E-selectin induc 0, Ecoli rRNA inh 5, EWS-Fli inh 4 and LGR2 antag 1.
For CCN(CC)Cc1c(O)ccc2c1O/C(=C\C=C\c1ccccc1)C2=O the results were E-selectin induc 0, Ecoli rRNA inh 16, EWS-Fli inh 77* and LGR2 antag 6.
`CC(=O)Nc1ccc(Sc2ccc([N+](=O)[O-])o2)cc1` gave Ecoli rRNA inh -59, EWS-Fli inh 61* and LGR2 antag 10.
For COc1cccc(/C=N/NC(=O)CNC(=O)COc2cccc(C)c2)c1O the results were E-selectin induc 0, Ecoli rRNA inh 7, EWS-Fli inh 1 and LGR2 antag -10.
Screening O=C(Nc1ccc(Cl)cc1)NN1CCCCCC1 returned E-selectin induc -2, Ecoli rRNA inh -32, EWS-Fli inh -27 and LGR2 antag -53.
For O=C(N1CCN(c2ccccc2)CC1)C12CC3CC(CC(C3)C1)C2 the results were Ecoli rRNA inh -6.
O=C1CC(c2ccc3c(c2)OCO3)Sc2nc3ccccc3n21 (stereo not given) was read as LGR2 antag 54*.
CC(C)c1cn(CC[C@@H]2CC[C@H](NC(=O)Nc3cc(Cl)cc(Cl)c3)[C@@H](CO)O2)nn1 was read as E-selectin induc 0, Ecoli rRNA inh -17, EWS-Fli inh -2 and LGR2 antag -16.
`COc1ccc(-c2ccc(SCC(=O)N3CCOCC3)nn2)cc1` gave Ecoli rRNA inh 4, EWS-Fli inh -10 and LGR2 antag -7.
CCOc1ccc(OCCn2c(=S)[nH]c3c(N)ncnc32)cc1 was read as E-selectin induc 3, Ecoli rRNA inh -31*, EWS-Fli inh 0 and LGR2 antag -3.
For O=C(Cn1ncc(Cl)c(Cl)c1=O)N1CCN(Cc2ccccc2)CC1 the results were Ecoli rRNA inh 12, EWS-Fli inh 67* and LGR2 antag 104*.
CCOc1ccc(/C=C2\SC(=S)N(NS(=O)(=O)c3ccc(C)cc3)C2=O)cc1OC was read as E-selectin induc 0, Ecoli rRNA inh -24*, EWS-Fli inh -4 and LGR2 antag 5.
Cc1ccc(-c2cc(C(=O)N/N=C/c3ccc(F)cc3)n[nH]2)o1 was read as E-selectin induc 3, Ecoli rRNA inh -24*, EWS-Fli inh -9 and LGR2 antag -5.
